Laboratory results from ChEMBL document CHEMBL1134633, “Synthesis and antiviral activity of novel 5-(1-cyanamido-2-haloethyl) and 5-(1-hydroxy(or methoxy)-2-azidoethyl) analogues of uracil nucleosides” (J Med Chem, 2001).
pEC50: −log10 of the molar value.

What was measured:
Human alphaherpesvirus 1 [1] = assay: Inhibition of plaque formation in monolayers of HSV-1 E-377 Vero cells by 50%; type: functional, organism-based; settings: Human alphaherpesvirus 1, Vero
Human alphaherpesvirus 1 [2] = assay: Inhibition of plaque formation in monolayers of HSV-1 KOS Vero cells by 50%; type: functional, organism-based; settings: Human alphaherpesvirus 1, Vero
Summary of the method: (§1)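 Vero cells in DMEM with 5% FBS, seeded 1 day ahead, infected with ~100 PFU/well (KOS, TK+; KOSSB, TK−) for 1 h at 37 °C. Inoculum replaced with drug dilutions in duplicate: first 25, 10, 5, 1 µg/mL (KOS) or 50, 25, 10, 1 µg/mL (KOSSB), then 1:2 series. After 48 h at 37 °C, methanol fixation and Giemsa staining. EC50 from plaque counts versus no-drug controls.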

Human alphaherpesvirus 1 [3] = assay: Inhibition of plaque formation in monolayers of HSV-1 KOSSB(TK-) Vero cells by 50%; type: functional, organism-based; settings: Human alphaherpesvirus 1, Vero; summary of the method: as §1
Human alphaherpesvirus 2 = assay: Inhibition of viral cytopathic effect in infected human foreskin fibroblast cell monolayers of HSV-2 MS […] by 50%; type: functional, organism-based
Human alphaherpesvirus 3 = assay: Inhibition of viral cytopathic effect in infected human foreskin fibroblast cell in monolayers of VZV Ellen […] by 50%; type: functional, organism-based
[4] = tested on: Human betaherpesvirus 5 (HCMV); assay: Inhibition of viral cytopathic effect in infected human foreskin fibroblast cell in monolayers of HCMV AD-169 by 50%
Human alphaherpesvirus 1 [5] = assay: Inhibition of plaque formation in monolayers of HSV-1 E-377 (TK+) Vero cells by 50%; type: functional, organism-based; settings: Human alphaherpesvirus 1, Vero
Human alphaherpesvirus 1 [6] = assay: Inhibition of plaque formation in monolayers of HSV-1 KOS (TK+) Vero cells by 50%; type: functional, organism-based; settings: Human alphaherpesvirus 1, Vero; summary of the method: as §1
Human alphaherpesvirus 1 [7] = assay: Inhibition of plaque formation in monolayers of HSV-1 E-377(TK+) Vero cells by 50%; type: functional, organism-based; settings: Human alphaherpesvirus 1, Vero
Human alphaherpesvirus 1 [8] = assay: Inhibition of plaque formation in monolayers of HSV-1 KOS (TK+)Vero cells by 50%; type: functional, organism-based; settings: Human alphaherpesvirus 1, Vero; summary of the method: as §1
[9] = tested on: Human betaherpesvirus 5 (HCMV); assay: Inhibition of viral cytopathic effect in infected human foreskin fibroblast cell in monolayers of HCMV AD-169 by 50%; remark: listed apart in the source

SMILES | pEC50 (Human alphaherpesvirus 1 [1]) | pEC50 (Human alphaherpesvirus 1 [2]) | pEC50 (Human alphaherpesvirus 1 [3]) | pEC50 (Human alphaherpesvirus 2) | pEC50 (Human alphaherpesvirus 3) | pEC50 [4] | pEC50 (Human alphaherpesvirus 1 [5]) | pEC50 (Human alphaherpesvirus 1 [6]) | pEC50 (Human alphaherpesvirus 1 [7]) | pEC50 (Human alphaherpesvirus 1 [8]) | pEC50 [9]
N#CNC(CCl)c1cn([C@H]2C[C@H](O)[C@@H](CO)O2)c(=O)[nH]c1=O (stereo partly drawn) | 3.68 | 4.43 | < 3.82 | 3.98 | 4.50 | 3.56 | – | – | – | – | –
[N-]=[N+]=NCC(O)c1cn([C@H]2C[C@H](O)[C@@H](CO)O2)c(=O)[nH]c1=O (stereo partly drawn) | < 3.49 | < 4.10 | < 3.79 | < 3.49 | < 3.49 | < 3.49 | – | – | – | – | –
COC(CN=[N+]=[N-])c1cn([C@H]2C[C@H](O)[C@@H](CO)O2)c(=O)[nH]c1=O (stereo partly drawn) | < 3.52 | < 4.12 | < 3.82 | < 3.52 | < 3.52 | < 3.52 | – | – | – | – | –
N#CNC(CI)c1cn([C@H]2C[C@H](O)[C@@H](CO)O2)c(=O)[nH]c1=O (stereo partly drawn) | – | – | 4.82 | 4.11 | 4.84 | < 3.63 | 5.03 | 5.80 | – | – | –
N#CNC(CBr)c1cn([C@H]2C[C@H](O)[C@@H](CO)O2)c(=O)[nH]c1=O (stereo partly drawn) | – | – | < 3.88 | 4.06 | 4.68 | < 3.58 | – | – | 4.37 | 5.18 | –
N#CNC(CBr)c1cn(C2O[C@H](CO)[C@@H](O)[C@@H]2O)c(=O)[nH]c1=O (stereo partly drawn) | < 3.59 | 4.20 | < 3.90 | < 3.59 | 4.49 | < 3.59 | – | – | – | – | –
N#CNC(CI)c1cn(C2O[C@H](CO)[C@@H](O)[C@@H]2O)c(=O)[nH]c1=O (stereo partly drawn) | < 3.64 | 4.64 | < 3.94 | < 3.64 | 4.94 | < 3.64 | – | – | – | – | –
Nc1nc2c(ncn2COCCO)c(=O)[nH]1 [ACYCLOVIR] | 5.36 | 5.66 | 3.75 | 5.21 | – | – | – | – | – | – | –
O=c1[nH]c(=O)n([C@H]2C[C@H](O)[C@@H](CO)O2)cc1/C=C/Br [BRIVUDINE] | 5.57 | 5.82 | < 3.82 | – | 8.52 | < 3.82 | – | – | – | – | –
CCc1cn([C@H]2C[C@H](O)[C@@H](CO)O2)c(=O)[nH]c1=O [EDOXUDINE] | 4.37 | 4.71 | < 3.11 | 4.23 | 4.49 | – | – | – | – | – | < 3.41
Nc1nc2c(ncn2COC(CO)CO)c(=O)[nH]1 [GANCICLOVIR] | – | – | – | – | – | 6.64 | – | – | – | – | –
